From PubChem
Hits are enriched below; roughly 3.9% of the tested compounds scored in any of these assays.
STAT1 blocker – STAT1 signaling inhibitors, primary screen, cell-based, HTS, luciferase reporter. NIH 3T3 STAT1-luciferase reporter, IFN-gamma, luminescence. inhibition, % at 5.5 µM. 200,000 compounds, 0.35% hits. AID 920, 2007;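 active = inhibition above a set limit, the mean inhibition across all tested compounds plus 3 SD, cut at about 34% in these data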;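 note: 0% = IFN-gamma with DMSO and 100% = IFN-gamma with 300 µM nifuroxazide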
STAT1 activator – STAT1 signaling activators, primary screen, cell-based, HTS, luciferase reporter | NIH 3T3 STAT1-luciferase reporter, IFN-gamma, luminescence; 100% = IFN-gamma alone, no compound | activation (% of control), % at 5.5 µM | 200,000 compounds, 2.6% hits | AID 932, 2007;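 active = activation above the screen-wide mean activation plus 3 SD, cut at about 130% in these data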;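 note: raw ratio to IFN-gamma control signal so 100% means no change and 0% no light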
APP 5'UTR act – activators of APP 5'UTR luciferase reporter, primary screen, SH-SY5Y cells | SH-SY5Y APP 5'UTR luciferase reporter, luminescence; zero percent = DMSO vehicle wells | activation, % at 2 µM | 190,000 compounds, 1% hits;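 active = activation above a set limit, based on mean plus 3 SD of controls, cut at about 140% in these data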
Pf gametocyte – late stage P. falciparum gametocyte viability inhibitors, primary screen, ATP luminescence, HTS; P. falciparum stage V gametocytes, 24 h; inhibition, % at 10.9 µM; 150,000 compounds, 0.065% hits;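 active = inhibition above the mean plus 3 SD of compounds within the control limits, set per campaign, cut at about 38% in these data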;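 note: 0% = DMSO wells and 100% = medium only without gametocytes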
NF-kB expr up – activators of NF-kB expression in neurons, primary screen, cell-based, HTS; 190,000 compounds, 1.6% hits; AID 1239, 2008; human neuronal cells, NF-kB reporter expression; stronger effect = higher value; fold change at 12.5 µM; in the data active = fold change above about 3.3
STAT3 activator – IL-6 driven STAT3 reporter potentiators, primary screen, U3A cells, luciferase, luminescence, MLSCN library | IL-6 STAT3-luciferase reporter; 100% = signal with IL-6 EC80 alone | activation (% of control), % at 5.6 µM | 190,000 compounds, 0.91% hits | AID 871, 2007;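 active = activation above the screen-wide mean of compound activation plus 3 SD, cut at about 130% in these data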;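 note: 0% = background luminescence of wells with medium and substrate only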
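Assay system – human STAT1-deficient U3A cells with stable STAT3-luciferase reporter · Also added – IL-6 (33 ng/mL) · Schedule – compound 1 h, then IL-6 6 h at 37 °C · Technique – reporter luminescence signal · Evaluation – % activation versus median of IL-6-stimulated wells · Benchmarks – IL-6-only wells as 100% reference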
STAT1 act conf – STAT1 signaling activators, confirmation, cell-based, HTS, luciferase reporter; 1,200 compounds, 97% hits; shares compounds with STAT1 activator; activation (% of control), % at 5.7 µM; NIH 3T3 STAT1-luciferase reporter, IFN-gamma potentiation, luminescence; 100% = IFN-gamma EC80 alone, no compound;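 active = activation above a set limit carried over from the earlier primary STAT1 screen, cut at about 140% in these data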;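 note: simple ratio to median IFN-gamma plus DMSO wells so 0% means no light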
NFkB act STAT1ct – NF-kB reporter activators, TNF-alpha stimulated, counter-screen for STAT1 activator project, cell-based, HEK293T, luciferase luminescence. shares compounds with STAT1 activator. 100% = TNF-alpha with vehicle only. activation (% of control), % at 5.7 µM. 1,200 compounds, 43% hits;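 active = activation above the mean of solvent-only control wells plus 3 SD, set per campaign, cut at about 130% in these data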;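 note: TNF-alpha given at a submaximal dose yielding about 80% of full reporter signal; values are well signal over median control so 100% means no change and 0% no light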
STAT3 act STAT1c – STAT3 reporter activation by STAT1 hits, confirmation, counter-screen for STAT1 activator project, U3A cells, luciferase, luminescence; shares compounds with STAT1 activator; IL-6; cells lack STAT1; 100 = IL-6 alone, no compound effect; activation (% of control), % at 5.7 µM; 1,200 compounds, 46% hits; AID 1316, 2008;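 active = activation above the solvent-only control well mean plus 3 SD, set per plate batch, cut at about 110% in these data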;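 note: 0% = no luminescence and 100% = median IL-6 plus DMSO wells; higher means more STAT3 reporter activation so hits are non-selective activators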
Numbers without * were called inactive; x = no result shown.

SMILES	STAT1 blocker	STAT1 activator	APP 5'UTR act	Pf gametocyte	NF-kB expr up	STAT3 activator	STAT1 act conf	NFkB act STAT1ct	STAT3 act STAT1c
O=C(N=Nc1c(O)[nH]c2ccccc12)c1ccco1	-58	155*	142*	18	2.9	109	179*	127	126*
CCC(=O)Nc1nc(-c2ccc3c(c2)OCCO3)cs1	-58	153*	147*	x	7.1*	103	212*	145*	110
Cc1ccc2nc(NC(=O)c3ccc(Cl)s3)sc2c1	-58	152*	64	x	5.3*	90	249*	138*	110
Cn1/c(=N/N=C/c2ccccn2)sc2ccccc21	-56	152*	114	-9	5.3*	119	219*	142*	130*
O=C(O)c1ccccc1C(=O)Nc1ccc(-c2csc(-c3ccccc3)n2)cc1	-64	157*	60	x	1.7	98	141*	123	100
O=[N+]([O-])c1ccc2nc(-c3ccncc3)[nH]c2c1	x	x	x	-12	x	x	x	x	x
CCOC(=O)c1[nH]cnc1C(=O)Nc1ccc(Cl)cc1	-21	118	3	1	1.2	83	x	x	x
CN(C)/C=N/S(=O)(=O)c1cccn1-c1ncc(C(F)(F)F)cc1Cl	-9	107	6	9	1.1	106	x	x	x
O=C(Nc1ccc2c(c1)Cc1ccccc1-2)c1cccnc1	-58	151*	69	-17	2.5	93	143*	117	91
C/C(CCN1CCCCc2nc(C)c(C)cc21)=N\O[C@H](C)c1cn([C@H](CO)Cc2ccccc2)nn1	-5	104	5	x	0.77	103	x	x	x
O=C(Cc1csc(Nc2nc(=S)[nH]c3ccccc23)n1)NCc1ccccc1Cl	-3	103	0	-32	1.1	126	x	x	x
Cc1cccn2cc(COc3ccc(-c4ccccc4)cc3)nc12	-70	162*	44	5	1.7	93	165*	106	115*
COc1ccc(-n2ccnc2SCC(=O)NO)cc1	-5	102	2	-26	1.2	108	x	x	x
O=C(Cc1ccccc1)Nc1nc(-c2cccs2)cs1	-3	103	14	x	1.2	94	x	x	x
c1ccc(Nc2nc(-c3ccccn3)cs2)cc1	-63	158*	205*	x	7.5*	108	226*	150*	126*
Cc1ccc(-c2nc3cc(N)ccc3o2)c(C)c1	-59	154*	42	x	4.9*	68	233*	112	96
CC(=O)N1N=C(c2ccc(C)cc2)OC1c1ccc(Br)cc1 (stereo not given)	-60	154*	38	4	3	113	182*	148*	117*
Cc1cc(C(=O)CSc2nnc(-c3ccccc3)n2-c2ccccc2)c(C)n1-c1ncn[nH]1	1	99	-5	21	1	101	x	x	x
O=C1OC(c2ccccc2)=C/C1=C/N1CCCCC1	-77	170*	65	x	1.3	111	160*	119	117*
Cc1nc(Nc2ccccc2)sc1-c1ccccc1	-104	193*	187*	-5	8.8*	90	242*	130	107
COc1ccc(NC(=O)N/C=C/c2ccccc2)cc1	-61	156*	113	0	1.2	95	168*	142*	105
Cc1ccc(C=Nc2ccc(N(C)C)cc2)o1	-70	164*	153*	x	0.85	99	149*	132	113*
Clc1ccc(-n2nnc(-c3cccnc3)n2)cc1Cl	-62	159*	51	-8	2.3	x	149*	125	108
CCCc1sc(N/N=C/c2ccccn2)nc1-c1ccc(F)cc1	-2	102	118	x	1.1	93	x	x	x
CC(=O)NC1(c2ccccc2)CCN(CC(=O)N2CCC(C)CC2)CC1	1	97	-1	14	1.2	102	x	x	x
SMILES	STAT1 blocker	STAT1 activator	APP 5'UTR act	Pf gametocyte	NF-kB expr up	STAT3 activator	STAT1 act conf	NFkB act STAT1ct	STAT3 act STAT1c
COC(=O)c1sccc1NC(=O)Nc1cccc(C)c1	-68	159*	5	3	1.3	127	177*	134*	123*
O=C(O)c1ccc(-c2nc(-c3ccccc3)cs2)cc1	-61	157*	89	9	2.3	114	179*	126	129*
Cc1cc(/C=N/NC(=O)c2nn(C)cc2Cl)c(C)n1-c1cccc(Br)c1	-65	159*	4	-11	1.5	109	113	108	91
Cc1nc2sc(-c3ccccc3)cc2c(=O)n1N	x	x	x	1	x	x	x	x	x
Nc1nc(N2CCN(C(=O)c3ccco3)CC2)nc2ccc(Br)cc12	-88	180*	219*	x	1.4	100	195*	141*	118*
C=C1C[C@H](O)[C@@H]2[C@H](OC(=O)[C@H]2C)[C@H]2[C@H](C)[C@@H](O)C[C@@H]12	x	x	x	11	x	x	x	x	x
c1ccc(Cc2c[nH]c3ccccc23)cc1	x	x	x	18	x	x	x	x	x
CCOc1ccc(/C=N/N(C)c2ccccc2)cc1OC	-69	163*	88	x	4.9*	103	187*	142*	109
O=C(OCC(=O)c1ccc[nH]1)c1ccc(S(=O)(=O)N2CCCCCC2)cc1	10	91	-3	8	1	102	x	x	x
CCCCCCOc1ccc(/C(N)=N/O)cc1	-67	161*	78	x	6.8*	113	157*	129	121*
COc1ccc2sc3c(=O)[nH]c4ccccc4c3c2c1	-22	120	-1	x	1.5	123	x	x	x
Clc1ccc(OCc2nc(-c3ccncc3)no2)c(Cl)c1	-81	174*	144*	x	5.8*	101	230*	142*	116*
COC(=O)c1ccc(N=NNc2cccc(Br)c2)cc1	-58	152*	61	4	3.3*	114	224*	134*	129*
CCC(=O)N1CCN(c2ccc(NC(=O)c3ccc(Br)o3)cc2)CC1	4	96	11	x	1.4	74	x	x	x
O=C(O)c1ccccc1-c1ccccc1C(=O)Nc1nc2ccccc2s1	x	x	x	6	x	x	x	x	x
